# Assays:
# Type in all cases: functional
# Human alphaherpesvirus 1 [1] = test: Minimum inhibitory concentration required to reduce herpes simplex virus-1 (HSV-1 (F)) virus-induced cytopathicity by 50%
# [2] = test system: Vesicular stomatitis virus; test: Minimum inhibitory concentration required to reduce VSV virus-induced cytopathicity by 50%
# Human alphaherpesvirus 2 [3] = test: Minimum inhibitory concentration required to reduce herpes simplex virus-2 (HSV-2 (Lyons)) virus-induced cytopathicity by 50%
# Human alphaherpesvirus 1 [4] = test: Minimum inhibitory concentration required to reduce herpes simplex virus-1 (HSV-1 (McIntyre)) virus-induced cytopathicity by 50%
# Human alphaherpesvirus 2 [5] = test: Minimum inhibitory concentration required to reduce herpes simplex virus-2 (HSV-2 (196)) virus-induced cytopathicity by 50%
# Human alphaherpesvirus 1 [6] = test: Minimum inhibitory concentration required to reduce thymidine kinase deficient-HSV-1 (B2006) virus-induced cytopathicity by 50%
# Human alphaherpesvirus 2 [7] = test: Minimum inhibitory concentration required to reduce herpes simplex virus-2 (HSV-2 (G)) virus-induced cytopathicity by 50%
# Vaccinia virus = test: Minimum inhibitory concentration required to reduce vaccinia virus (VV) virus-induced cytopathicity by 50%; settings: Orthopoxvirus vaccinia
# Human alphaherpesvirus 1 [8] = test: Minimum inhibitory concentration required to reduce herpes simplex virus-1 (HSV-1 (KOS)) virus-induced cytopathicity by 50%
# Cytomegalovirus [9] = test: Minimum inhibitory concentration required to reduce cytomegalo virus (CMV (Davis)) virus-induced cytopathicity by 50%; settings: Human betaherpesvirus 5
# Human alphaherpesvirus 3 [10] = test: Minimum inhibitory concentration required to reduce Varicella-Zoster virus (VZV (Oka)) virus-induced cytopathicity by 50%
# Cytomegalovirus [11] = test: Minimum inhibitory concentration required to reduce cytomegalo virus (CMV (AD-169)) virus-induced cytopathicity by 50%; settings: Human betaherpesvirus 5
# Human alphaherpesvirus 3 [12] = test: Minimum inhibitory concentration required to reduce TK-VZV (YS/R) virus-induced cytopathicity by 50%
# Cell line [13] = test: Minimum concentration required to cause a microscopically detectable alteration of human cells morphology
# Summary of the method: (§1)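 Cytotoxicity read as the minimum concentration causing a microscopically detectable alteration of normal cell morphology. Cells were human embryonic skin-muscle (E6SM) or human embryonic lung (HEL), seeded in 96-well plates.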
# [14] = (§2) Minimum inhibitory concentration required to reduce virus-induced cell growth by 50%; settings: Homo sapiens
# Human alphaherpesvirus 1 [15] = test: Minimum inhibitory concentration required to reduce thymidine kinase deficient-HSV-1 (VMW 1837) virus-induced cytopathicity by 50%
# Human alphaherpesvirus 3 [16] = test: Minimum inhibitory concentration required to reduce TK-VZV (07-1) virus-induced cytopathicity by 50%
# Cell line [17] = test: Minimum concentration required to cause a microscopically detectable alteration of cell morphology; settings: Homo sapiens; summary of the method: as §1
# Human alphaherpesvirus 1 [18] = test: Minimum inhibitory concentration required to reduce TK-HSV-1 (B2006) virus-induced cytopathicity by 50%
# Cell line [19] = test: as §2; settings: Homo sapiens
# Summary of the method: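 Cytotoxicity was measured as inhibition of cell growth in E6SM or HEL cells seeded in 96-well plates.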
# Mus musculus [20] = test: Survival of mice after intraperitoneal infection with HSV-1 (KOS) and oral administration of 25 mg/kg at day 12
# Summary of the method: (§3)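 Mice were infected intraperitoneally with HSV-1 (KOS), 10 mice per group. Drug was given by oral gavage once daily for 5 days, starting on the day of infection, at 25, 100 or 250 mg/kg per day. Vehicle was a 90:10 suspension of Sirupus Simplex and propylene glycol; the placebo group got the same syrup. Surviving mice were counted over 20 days.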
# Mus musculus [21] = test: Survival of mice after intraperitoneal infection with HSV-1 (KOS) and oral administration of 100 mg/kg at day 0; summary of the method: as §3
# Mus musculus [22] = test: Survival of mice after intraperitoneal infection with HSV-1 (KOS) and oral administration of 25 mg/kg at day 20; summary of the method: as §3
# Mus musculus [23] = test: Survival of mice after intraperitoneal infection with HSV-1 (KOS) and oral administration of 250 mg/kg at day 0; summary of the method: as §3
# Mus musculus [24] = test: Survival of mice after intraperitoneal infection with HSV-1 (KOS) and oral administration of 100 mg/kg at day 12; summary of the method: as §3
# Mus musculus [25] = test: Survival of mice after intraperitoneal infection with HSV-1 (KOS) and oral administration of 100 mg/kg at day 20; summary of the method: as §3
# Mus musculus [26] = test: Survival of mice after intraperitoneal infection with HSV-1 (KOS) and oral administration of 100 mg/kg at day 9; summary of the method: as §3
# Mus musculus [27] = test: Survival of mice after intraperitoneal infection with HSV-1 (KOS) and oral administration of 250 mg/kg at day 3; summary of the method: as §3
# Mus musculus [28] = test: Survival of mice after intraperitoneal infection with HSV-1 (KOS) and oral administration of 250 mg/kg at day 12; summary of the method: as §3
# Mus musculus [29] = test: Survival of mice after intraperitoneal infection with HSV-1 (KOS) and oral administration of 25 mg/kg at day 3; summary of the method: as §3
# Mus musculus [30] = test: Survival of mice after intraperitoneal infection with HSV-1 (KOS) and oral administration of 250 mg/kg at day 20; summary of the method: as §3
# Mus musculus [31] = test: Survival of mice after intraperitoneal infection with HSV-1 (KOS) and oral administration of 25 mg/kg at day 9; summary of the method: as §3
# Mus musculus [32] = test: Survival of mice after intraperitoneal infection with HSV-1 (KOS) and oral administration of 100 mg/kg at day 3; summary of the method: as §3
# Mus musculus [33] = test: Survival of mice after intraperitoneal infection with HSV-1 (KOS) and oral administration of 100 mg/kg at day 6; summary of the method: as §3
# Mus musculus [34] = test: Survival of mice after intraperitoneal infection with HSV-1 (KOS) and oral administration of 25 mg/kg at day 6; summary of the method: as §3
# Mus musculus [35] = test: Survival of mice after intraperitoneal infection with HSV-1 (KOS) and oral administration of 25 mg/kg at day 0; summary of the method: as §3
# Mus musculus [36] = test: Survival of mice after intraperitoneal infection with HSV-1 (KOS) and oral administration of 250 mg/kg at day 6; summary of the method: as §3
# Mus musculus [37] = test: Survival of mice after intraperitoneal infection with HSV-1 (KOS) and oral administration of 250 mg/kg at day 9; summary of the method: as §3
Structure (SMILES),MIC (Human alphaherpesvirus 1 [1]) [µg/mL],MIC [2] [µg/mL],MIC (Human alphaherpesvirus 2 [3]) [µg/mL],MIC (Human alphaherpesvirus 1 [4]) [µg/mL],MIC (Human alphaherpesvirus 2 [5]) [µg/mL],MIC (Human alphaherpesvirus 1 [6]) [µg/mL],MIC (Human alphaherpesvirus 2 [7]) [µg/mL],MIC (Vaccinia virus) [µg/mL],MIC (Human alphaherpesvirus 1 [8]) [µg/mL],MIC (Cytomegalovirus [9]) [µg/mL],MIC (Human alphaherpesvirus 3 [10]) [µg/mL],MIC (Cytomegalovirus [11]) [µg/mL],MIC (Human alphaherpesvirus 3 [12]) [µg/mL],MIC [14] [µg/mL],MIC (Human alphaherpesvirus 1 [15]) [µg/mL],MIC (Human alphaherpesvirus 3 [16]) [µg/mL],MIC (Cell line [17]) [µg/mL],other results
O=c1[nH]c(=O)n([C@H]2C[C@H](O)[C@@H](CO)O2)cc1-c1ccoc1,0.5,> 200,30,0.07,150,100,150,> 40,0.5,80,50,80,> 40,> 50,> 200,> 40,,MIC (Cell line [13]): > 40 µg/mL
O=c1[nH]c(=O)n([C@H]2C[C@H](O)[C@@H](CO)O2)cc1-c1cccs1,0.35,> 100,20,0.3,50,> 100,50,20,1.5,40,3,60,30,45,> 100,8,100,
C#Cc1ccc(-c2cn([C@H]3C[C@H](O)[C@@H](CO)O3)c(=O)[nH]c2=O)s1,0.2,> 200,> 200,0.2,> 200,,> 200,> 200,0.4,> 10,0.25,> 10,17,14,> 200,5,400,MIC (Human alphaherpesvirus 1 [18]): > 200 µg/mL
C=Cc1ccc(-c2cn([C@H]3C[C@H](O)[C@@H](CO)O3)c(=O)[nH]c2=O)s1,,> 200,,,,> 200,> 200,70,1,> 1,7,> 1,10,3.5,> 200,7,400,
Cc1ccc(-c2cn([C@H]3C[C@H](O)[C@@H](CO)O3)c(=O)[nH]c2=O)s1,0.2,> 400,20,0.7,150,400,50,> 200,0.2,> 40,0.08,> 40,> 40,> 50,150,> 40,> 200,
C[Si](C)(C)C#Cc1ccc(-c2cn([C@H]3C[C@H](O)[C@@H](CO)O3)c(=O)[nH]c2=O)s1,,> 40,,,,> 40,> 40,> 40,0.07,> 10,0.2,> 10,20,10,> 40,21,100,
O=c1[nH]c(=O)n([C@H]2C[C@H](O)[C@@H](CO)O2)cc1-c1ccno1,20,> 400,> 400,2,300,300,300,> 400,20,,0.48,,10,,> 400,,,MIC (Cell line [19]): > 50 µg/mL; MIC (Cell line [13]): 20 µg/mL
O=c1[nH]c(=O)n([C@H]2C[C@H](O)[C@@H](CO)O2)cc1-c1ccc([N+](=O)[O-])s1,,> 200,,,,> 200,150,150,2,> 40,7,> 40,> 40,,150,40,,MIC (Cell line [19]): > 50 µg/mL; MIC (Cell line [13]): > 200 µg/mL
O=c1[nH]c(=O)n([C@H]2C[C@H](O)[C@@H](CO)O2)cc1-c1ccc(I)s1,,> 40,,,,> 40,> 40,> 40,0.04,> 40,0.07,> 40,40,> 50,> 40,10,100,
O=c1[nH]c(=O)n([C@H]2C[C@H](O)[C@@H](CO)O2)cc1-c1ccsc1,0.6,> 100,70,0.04,100,150,70,> 40,0.3,> 40,1.5,> 40,20,> 50,> 100,35,> 100,
O=c1[nH]c(=O)n(C2O[C@H](CO)[C@@H](O)[C@@H]2O)cc1-c1ccc(Br)s1 (stereo partly specified),0.07,> 100,20,0.02,70,> 100,70,20,0.08,35,0.05,30,40,> 50,> 100,40,> 40,No. of mice (Mus musculus [20]): 2; No. of mice (Mus musculus [21]): 10; No. of mice (Mus musculus [22]): 2; No. of mice (Mus musculus [23]): 10; No. of mice (Mus musculus [24]): 1; No. of mice (Mus musculus [25]): 1; No. of mice (Mus musculus [26]): 1; No. of mice (Mus musculus [27]): 10; No. of mice (Mus musculus [28]): 5; No. of mice (Mus musculus [29]): 10; No. of mice (Mus musculus [30]): 5; No. of mice (Mus musculus [31]): 2; No. of mice (Mus musculus [32]): 10; No. of mice (Mus musculus [33]): 8; No. of mice (Mus musculus [34]): 10; No. of mice (Mus musculus [35]): 10; No. of mice (Mus musculus [36]): 8; No. of mice (Mus musculus [37]): 5
O=c1[nH]c(=O)n(C2O[C@H](CO)[C@@H](O)[C@@H]2O)cc1-c1ccc(Cl)s1 (stereo partly specified),0.05,> 400,150,0.015,150,> 400,300,> 150,0.15,70,0.08,30,37,> 50,> 400,60,> 400,
O=c1[nH]c(=O)n([C@H]2C[C@H](O)[C@@H](CO)O2)cc1/C=C/Br [BRIVUDINE],0.02,> 200,70,0.01,> 400,> 200,70,0.2,0.01,,0.004,,> 40,> 50,10,> 40,> 400,No. of mice (Mus musculus [20]): 3; No. of mice (Mus musculus [21]): 10; No. of mice (Mus musculus [22]): 3; No. of mice (Mus musculus [23]): 10; No. of mice (Mus musculus [24]): 8; No. of mice (Mus musculus [25]): 7; No. of mice (Mus musculus [26]): 8; No. of mice (Mus musculus [27]): 10; No. of mice (Mus musculus [28]): 10; No. of mice (Mus musculus [29]): 10; No. of mice (Mus musculus [30]): 9; No. of mice (Mus musculus [31]): 4; No. of mice (Mus musculus [32]): 9; No. of mice (Mus musculus [33]): 9; No. of mice (Mus musculus [34]): 10; No. of mice (Mus musculus [35]): 10; No. of mice (Mus musculus [36]): 10; No. of mice (Mus musculus [37]): 10
